Source: PubChem
CHRM4 PAM: positive allosteric modulators of human muscarinic M4 receptor; activation, % at 3 µM; P08173; hit rate 0.4% among 360,000; CHO-K1 hM4/Gqi5, Fluo-8 calcium fluorescence, ACh EC20; 0% = ACh EC20, 100% = maximal ACh;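 active = activation above its plate's cutoff, the mean activation of sample wells plus 3 SD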
M5 antag: antagonists of human muscarinic M5 receptor (CHRM5) | inhibition, % at 3 µM | hit rate 0.59% among 360,000 | CHO-hM5 cells, Fluo-8 calcium fluorescence, ACh EC80;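 active = inhibition above a per-plate cutoff, the mean of that plate's test compounds plus 3 SD, cut at about 27% in these data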
Target sequence (P08912 whole entry, looked up): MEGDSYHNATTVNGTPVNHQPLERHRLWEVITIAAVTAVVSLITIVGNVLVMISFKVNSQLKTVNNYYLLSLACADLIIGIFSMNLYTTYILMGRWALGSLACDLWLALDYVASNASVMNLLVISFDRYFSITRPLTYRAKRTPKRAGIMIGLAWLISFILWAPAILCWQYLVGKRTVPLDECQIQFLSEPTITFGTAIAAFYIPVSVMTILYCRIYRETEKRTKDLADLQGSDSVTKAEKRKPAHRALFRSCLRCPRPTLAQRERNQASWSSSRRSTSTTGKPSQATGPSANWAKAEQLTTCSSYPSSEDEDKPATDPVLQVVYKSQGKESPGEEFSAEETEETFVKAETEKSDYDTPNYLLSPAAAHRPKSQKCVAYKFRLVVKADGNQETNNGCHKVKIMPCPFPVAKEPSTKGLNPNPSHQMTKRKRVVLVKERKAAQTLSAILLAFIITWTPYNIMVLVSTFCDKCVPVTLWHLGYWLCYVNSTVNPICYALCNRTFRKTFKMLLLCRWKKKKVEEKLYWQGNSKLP
M5 ag: CHRM5 agonism in calcium assay; hit rate 0.19% among 360,000; activation, % at 3 µM; CHO-K1 hM5 cells, Fluo-8 calcium fluorescence; 0% DMSO wells, 100% maximal acetylcholine response;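 active = activation above the run's mean over test compounds plus 3 SD, cut at about 23% in these data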;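 also: signal is peak over basal fluorescence ratio across the kinetic read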
M4 antag: blocks acetylcholine activation of human M4 receptor; hit rate 0.73% among 360,000; P08173; inhibition, % at 3 µM; CHO-hM4 cells, ACh EC80, Fluo-8 calcium fluorescence;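 active = inhibition above its plate's cutoff, the mean inhibition of sample wells plus 3 SD, cut at about 27% in these data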
M5 PAM: positive allosteric modulators of human muscarinic M5 receptor; activation, % at 3 µM; hit rate 0.3% among 360,000; CHO-K1 hM5, Fluo-8 calcium, ACh EC20 PAM; 0% = ACh EC20, 100% = ACh EC100; P08912;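 active = activation above the run cutoff, the mean activation of all test compounds plus 3 SD, cut at about 18% in these data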
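System – CHO-K1 hM5 cells · Compound – 3 µM, single dose · Incubation – compound preincubation 140 s before EC20 acetylcholine addition · Technique – Fluo-8 calcium fluorescence · Measure – Max/basal fluorescence ratio as % of EC20–EC100 ACh window · Benchmarks – low control EC20 acetylcholine (0%), high control EC100 acetylcholine (100%) · Replication – singlicate, one well per test compound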
M4 ag: CHRM4 agonism in calcium assay; AID 624127; hit rate 0.14% among 360,000; activation, % at 3 µM; CHO-K1 hM4/Gqi5, Fluo-8 calcium fluorescence; vehicle 0%, full acetylcholine response 100%;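 active = activation above the run mean over all test wells plus 3 SD, cut at about 32% in these data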;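 also: peak over basal fluorescence ratio per well then scaled between controls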
Hits are given with their value. Rows were chosen to be rich in hits. Some 1.9% of all compounds tested hit in one or more screens of this group.

Results for COc1ccc(NC(=O)c2cc(=O)c3ccccc3o2)cc1Cl ?
CHRM4 PAM: 23.4; M5 antag: inactive; M5 ag: inactive; M4 antag: inactive; M5 PAM: inactive; M4 ag: inactive

Results for C(=C\c1ccccc1)/CN1CCN(C(c2cccs2)c2nnnn2Cc2ccccc2)CC1 (centres undefined) ?
CHRM4 PAM: inactive; M5 antag: inactive; M5 ag: inactive; M4 antag: inactive; M5 PAM: inactive; M4 ag: inactive

How did Cc1c(CCOC(=O)c2ccccc2)sc[n+]1Cc1ccccc1 do in these assays?
CHRM4 PAM: inactive; M5 antag: 95.2; M5 ag: inactive; M4 antag: 63.8; M5 PAM: inactive; M4 ag: inactive

What do the screens show for `CCCN1CCN(C(=O)c2oc3ccccc3c2NC(=O)COc2ccc(OC)cc2)CC1`?
CHRM4 PAM: inactive; M5 antag: inactive; M5 ag: inactive; M4 antag: inactive; M5 PAM: inactive; M4 ag: inactive

Results for CC[C@]12c3[nH]c4ccccc4c3CCN1C(=O)C(CC(=O)NCC13CC4CC(CC(C4)C1)C3)C[C@@H]2C(=O)N1CCN(C(=O)c2ccco2)CC1 (some centres undefined) ?
CHRM4 PAM: inactive; M5 antag: inactive; M5 ag: inactive; M4 antag: 32.5; M5 PAM: inactive; M4 ag: inactive

Results for CCOC(=O)N1CCN(c2nc3ccc(C(=O)c4ccccc4)cc3n3cnnc23)CC1 ?
CHRM4 PAM: 31; M5 antag: inactive; M5 ag: inactive; M4 antag: inactive; M5 PAM: inactive; M4 ag: inactive

What do the screens show for `CCOC(=O)c1c(-c2ccc(C)o2)csc1NC(=O)CSc1nnnn1-c1ccccc1`?
CHRM4 PAM: inactive; M5 antag: inactive; M5 ag: inactive; M4 antag: 30; M5 PAM: inactive; M4 ag: inactive

Results for CCc1nnc(NS(=O)(=O)c2ccc(NC(=S)NC(=O)/C=C/c3ccc(C(C)C)cc3)cc2)s1 ?
CHRM4 PAM: inactive; M5 antag: inactive; M5 ag: inactive; M4 antag: 27.1; M5 PAM: inactive; M4 ag: inactive

What do the screens show for `CC(=O)C1=C(O)C(=O)N(c2ccc(C(=O)O)cc2)C1c1ccc([N+](=O)[O-])cc1` (centres undefined)?
CHRM4 PAM: inactive; M5 antag: inactive; M5 ag: inactive; M4 antag: inactive; M5 PAM: inactive; M4 ag: inactive

How did C#CCOCCOCCOCCNc1nc(N2CCN(C(=O)[C@H](CCCCN)n3cc(CC(C)O)nn3)CC2)nc(N2CCN(C(=O)[C@H](CCCCN)n3cc(CC(C)O)nn3)CC2)n1 (some centres undefined) do in these assays?
CHRM4 PAM: inactive; M5 antag: inactive; M5 ag: inactive; M4 antag: inactive; M5 PAM: inactive; M4 ag: inactive

What do the screens show for `CCCc1nc2ccc(C)cn2c1Cc1cccc(F)c1`?
CHRM4 PAM: inactive; M5 antag: inactive; M5 ag: inactive; M4 antag: inactive; M5 PAM: inactive; M4 ag: inactive

How did CC(Oc1ccc(F)cc1)C(=O)Nc1ccc(S(=O)(=O)NC2=NCCCCC2)cc1 (centres undefined) do in these assays?
CHRM4 PAM: inactive; M5 antag: inactive; M5 ag: inactive; M4 antag: inactive; M5 PAM: inactive; M4 ag: inactive

What do the screens show for `COC(=O)c1c(C)[nH]c(C(=O)CN2C(=O)C3CC=CCC3C2=O)c1C` (centres undefined)?
CHRM4 PAM: 26.2; M5 antag: inactive; M5 ag: inactive; M4 antag: inactive; M5 PAM: inactive; M4 ag: inactive

How did CN(C)CCCOC(=O)N1c2ccccc2C=Cc2ccccc21 do in these assays?
CHRM4 PAM: inactive; M5 antag: 81; M5 ag: inactive; M4 antag: 67; M5 PAM: inactive; M4 ag: inactive

Results for Cc1ccc(C(=O)Nc2c(C)cc(C)c3cccnc23)cc1 ?
CHRM4 PAM: 14; M5 antag: inactive; M5 ag: inactive; M4 antag: inactive; M5 PAM: inactive; M4 ag: inactive

How did COc1ccc2c(c1)cc1c(=O)n(CC(=O)NC(C)CCc3ccccc3)nc(C)n12 (centres undefined) do in these assays?
CHRM4 PAM: 15; M5 antag: inactive; M5 ag: inactive; M4 antag: inactive; M5 PAM: inactive; M4 ag: inactive

How did O=C(Nc1ccc(F)cc1)Nc1ccc(N2CCCC2)c(S(=O)(=O)Nc2ccccc2Cl)c1 do in these assays?
CHRM4 PAM: inactive; M5 antag: 29; M5 ag: inactive; M4 antag: inactive; M5 PAM: inactive; M4 ag: inactive

Results for COc1cc(OC)cc(-c2c(C#Cc3ccsc3)c3cc(-c4ccc5c(c4)OCCO5)ccc3n2C)c1 ?
CHRM4 PAM: inactive; M5 antag: inactive; M5 ag: inactive; M4 antag: inactive; M5 PAM: inactive; M4 ag: inactive

What do the screens show for `O=C(O)CCCCCN1C(=O)/C(=C/c2cn(-c3ccccc3)nc2-c2cccs2)SC1=S`?
CHRM4 PAM: inactive; M5 antag: inactive; M5 ag: inactive; M4 antag: inactive; M5 PAM: inactive; M4 ag: inactive
